Data on seven compounds can be found in ChEMBL document CHEMBL3352450, “Indazole-type alkaloids from Nigella sativa seeds exhibit antihyperglycemic effects via AMPK activation in vitro” (J Nat Prod, 2014).

Series [1] concerns HepG2. Nature of the series: Increase in glucose consumption in human HepG2 cells grown under low-glucose medium assessed as reduction in glucose levels at 25 uM incubated for 7 hrs by glucose assay. It is filed as functional. Also on record: scale not given: the % may be the effect or the level left. The procedure, abridged: (§1)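 HepG2 cells (kept in high-glucose DMEM with 10% FBS) were seeded at 4.0 × 10^4 cells/well for 8 h. They were then held overnight in low-glucose ([…]) medium with 2 mM glutamine and 1% FBS. Treatment lasted 7 h in that medium, with DMSO stocks and 0.1% DMSO as solvent control. Medium glucose was read by colorimetric kit at 490 nm, with 3 replicates, as mean ± SD.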

For series [2], the system named is HepG2. Description: Toxicity against human HepG2 cells at 100 uM. To be noted: hepg2, 100 µM. Format: cell-based.
Series [3] concerns HepG2. Description: Increase in glucose consumption in human HepG2 cells grown under low-glucose medium assessed as reduction in glucose levels at 1 mM incubated for 7 hrs by glucose assay. Format: functional. Also on record: scale not given: the % may be the effect or the level left. The procedure, abridged:
as §1

Series [4] addresses AMP-activated protein kinase, AMPK (Homo sapiens) (UniProt P54646+O43741+P54619+Q9UGJ0+Q9Y478+Q13131+Q9UGI9). Description: Increase in AMPK phosphorylation in human HepG2 cells at 25 to 100 uM incubated for 24 hrs by Western blotting method. Format: cell-based. In outline: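 HepG2 cells were grown in 6-well plates for 8 h, then held overnight in low-glucose medium and treated for 24 h. Lysis was in RIPA buffer with BCA protein assay. 20 μg/lane was run on 8% SDS-PAGE and blotted to PVDF, blocked in 5% milk, and probed overnight for p-AMPK (Thr172), AMPK and β-actin. HRP secondary was applied for 1 h, with ECL detection on film.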
A general note: A western blot detects proteins with antibodies after separation by electrophoresis.

Regarding `COc1cc(C)cc2c1c(-c1ccc(O)cc1)[n+]1n2CCCC1`, the Activity is on record as 8% in the series on HepG2 [1] and “Non-toxic” with HepG2 [2].
`C[C@@]1(O)CC(=O)c2c(n3[n+](c2-c2ccc(O)cc2)CCCC3)C1`: the Activity in the series on HepG2 [1] is recorded as 8%; with HepG2 [2], “Non-toxic”.
On the same counts, the results for `Cc1cc(O)c2c[n+]3n(c2c1)CCCC3` are 8% and “Non-toxic”.
Consider `CN(C)C(=N)NC(=N)N` [METFORMIN], for which, in the series with HepG2 [3], the Activity is 24%.
`Cc1cc(O)c2c(-c3ccc(O)cc3)[n+]3n(c2c1)CCCC3`: the Activity in the series on HepG2 [1] is 8%; in the series with HepG2 [2], “Non-toxic”.
Take `COc1cc(C)cc2c1c(-c1ccc(O[C@@H]3O[C@H](CO)[C@@H](O)[C@H](O)[C@H]3O)cc1)[n+]1n2CCCC1`: the figures for the Activity (in the series on HepG2 [1]; in the series on HepG2 [2]; in series [4]) were 29%, “Non-toxic” and “Dose-dependent effect”, respectively.
On to `COc1cc(C)cc2c1c[n+]1n2CCCC1`, for which the Activity in the series with HepG2 [1] is 8%; in the series on HepG2 [2] it was “Non-toxic”; in series [4], “Dose-dependent effect”.
